An excerpt weighted towards active compounds, which were near 2.7% of everything screened.
OXTR potentiate – human OXTR potentiators, primary screen, fluorescence, CHO-OTR cells, Fluo-8 calcium. Oxytocin receptor (Homo sapiens), P30559. Fluo-8 calcium fluorescence, potentiator mode; 0% = oxytocin EC15, 100% = EC100. activation, % at 3 µM. 320,000 tested, 0.061% active;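 active = activation above that plate's cutoff, the mean activation of tested compounds plus 3 SD, cut at about 6.6% in these data, passing the limit was not always enough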
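Assay system: CHO cell line stably expressing human OTR. Reagent: EC15 oxytocin agonist. Dosing: single dose, 3.0 µM nominal final compound concentration. Timing: compound 6 min at room temperature before oxytocin, 100 s read. Signal: kinetic Fluo-8 calcium fluorescence. Controls: oxytocin EC15 low and EC100 high.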
V1R ag counter – agonists of human V1a receptor, primary screen, counter-screen for OXTR agonist project, fluorescence, CHO-V1R cells. Vasopressin V1a receptor (Homo sapiens), P37288. Fluo-8 calcium fluorescence, agonist mode; 0% DMSO, 100% 3 nM vasopressin. activation, % at 3 µM. 320,000 tested, 0.25% active;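 active = activation above the mean activation of all tested compounds plus 3 SD, per screening run, cut at about 20% in these data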;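 note: signal is peak over basal fluorescence ratio across a 100 second FLIPR read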
OXTR ag – human OXTR agonists, primary screen, fluorescence, CHO-OTR cells, Fluo-8 calcium; Fluo-8 calcium fluorescence; normalized: DMSO 0%, oxytocin 100%; activation, % at 3 µM; 320,000 tested, 0.32% active;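 active = activation above the mean of all tested compounds plus 3 SD, cutoff set per screening run, cut at about 20% in these data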;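 note: peak over basal fluorescence ratio from a 100 s FLIPR kinetic read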
OX1R antag-1 – OX1R (HCRTR1) antagonists, primary screen, fluorescence, CHO/OX1R cells, Fluo-8 calcium, orexin A. AID 434989, 2010. 330,000 tested, 0.43% active. Fluo-8 calcium fluorescence. inhibition, % at 5 µM;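 active = inhibition above its plate's threshold, mean inhibition of all tested compounds on the plate plus 3 SD, cut at about 37% in these data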
Target sequence (O43613 whole entry, looked up): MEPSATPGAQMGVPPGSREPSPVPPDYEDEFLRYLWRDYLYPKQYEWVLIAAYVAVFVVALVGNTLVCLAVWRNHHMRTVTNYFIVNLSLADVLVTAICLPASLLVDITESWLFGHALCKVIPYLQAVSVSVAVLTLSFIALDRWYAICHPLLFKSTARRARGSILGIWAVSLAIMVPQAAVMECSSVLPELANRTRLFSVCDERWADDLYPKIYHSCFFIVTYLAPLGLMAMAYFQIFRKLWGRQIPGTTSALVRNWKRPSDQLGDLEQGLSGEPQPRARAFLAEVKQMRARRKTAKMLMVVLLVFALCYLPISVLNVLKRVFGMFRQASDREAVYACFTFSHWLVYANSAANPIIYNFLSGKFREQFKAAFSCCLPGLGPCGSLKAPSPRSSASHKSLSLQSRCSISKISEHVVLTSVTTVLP
OX1R antag-2 – antagonists of human orexin 1 receptor (OX1R); inhibition, % at 6.6 µM; Orexin/Hypocretin receptor type 1 (Homo sapiens), O43613; 330,000 tested, 1.8% active; OX1R-expressing cells, FRET antagonist read-out; in the data active = inhibition mostly above about 38%, no sharp cut-off; inactive = mostly below about 40%
CHO parental Ca – ATP-evoked calcium signal inhibitors, parental CHO, primary screen, counter-screen for OX1R antagonist project, cell-based, fluorescence, Fluo-8 calcium dye; parental CHO-K1, ATP-induced calcium, Fluo-8 fluorescence; inhibition, % at 5.6 µM; 330,000 tested, 0.63% active; AID 463079, 2010;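 active = inhibition above that plate's mean sample inhibition plus 3 SD, cut at about 26% in these data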
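Material: Parental CHO cells | Reagent: ATP | Compound dosing: Single nominal dose of 5.6 µM per compound | Detection: Intracellular calcium via Fluo-8 no-wash fluorescent dye | Read-out: % inhibition of ATP-induced calcium mobilization | Benchmarks: Low control ATP plus DMSO, high control DMSO only | Replicates: Singlicate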
Of the large screens only hits and unclear results are named; the others gave an inactive call.

O=[N+]([O-])c1ccc(-c2ccc(C=Nc3cccc4ccccc34)o2)cc1	OX1R antag-2 48
Cc1ccccc1C1CCCN(C(=O)c2cc(COc3c(F)cccc3F)on2)C1 (stereo unspecified)	CHO parental Ca 42.9
CCCN(C(=O)COC(=O)CNC(=O)c1ccc2ccccc2c1)c1c(N)n(Cc2ccccc2)c(=O)[nH]c1=O	none
Cc1nc2ccc(NS(=O)(=O)c3cccc([N+](=O)[O-])c3)cc2s1	CHO parental Ca 30.0
COc1ccc(C2(C#N)CCC(=O)N2c2ccccc2)cc1 (stereo unspecified)	none
CCCOc1ccc(CSc2nc3ccccc3[nH]2)cc1	CHO parental Ca 48
c1ccc(-c2cc(CSc3nc4ccccc4[nH]3)on2)cc1	OX1R antag-1 74.5, OX1R antag-2 88.9, CHO parental Ca 44.4
C/C=C(/C)C(=O)OC1CC(C)(C)C[C@H]2C3=CC[C@@H]4[C@@]5(C)CCC(O[C@@H]6O[C@@H](C(=O)O)[C@@H](O)C(O[C@@H]7OC[C@H](O)[C@@H](O)[C@@H]7O[C@@H]7OC(CO)C(O)[C@@H](O)[C@@H]7O)C6O[C@@H]6OC(CO)C(O)C(O)C6O)[C@@](C)(CO)[C@@H]5CC[C@]4(C)[C@]3(C)CC(O)[C@@]12CO (stereo partly specified)	V1R ag counter 22, OXTR ag 44, OX1R antag-1 104, CHO parental Ca 101
C=CCNC(=O)c1cccc2c1C(=O)c1ccc(N3CCOCC3)cc1S2(=O)=O	OX1R antag-2 64
Cc1ccc(CNC(=O)[C@H](C)NC(=O)C2CCN(C(=O)[C@@H]3CCCN3C(=O)OC(C)(C)C)CC2)cc1	none
CC1CCN(C(=O)C(NS(=O)(=O)c2cccc3nsnc23)C(C)C)CC1 (stereo unspecified)	OX1R antag-2 43
O=C(CSC1=NS(=O)(=O)c2cc(Cl)ccc2N1)c1ccc(Cl)cc1	none
CCOc1ccc(Br)cc1S(=O)(=O)NC1CCCC1	none
COCCNC(=O)C(c1ccc(F)cc1)N(C(=O)CCC(=O)Nc1ccccn1)c1ccc(C)cc1 (stereo unspecified)	none
CC1CCC(NC(=O)COC(=O)C2=NN(c3ccccc3)C(=O)CC2)CC1 (stereo unspecified)	none
C=CC[C@H]1CC(C)=C[C@H](CC=C)N1C(=O)c1cc(COc2ccccc2SC)on1	CHO parental Ca 44
CC1(C)NC(=O)N(c2ccc([N+](=O)[O-])c(C(F)(F)F)c2)C1=O	none
CC(C)c1ccccc1-n1c(SCC(=O)N2CCc3ccccc3C2)nc2ccccc2c1=O	OX1R antag-2 73
COc1ccc(C(CCNCc2ccc(OC(C)C)cc2)C(C)C)cc1 (stereo unspecified)	CHO parental Ca 27.0
O=C(CSc1nc2ccccc2c(=O)n1NC(=O)Cc1ccccc1)NCc1ccco1	none
CC(C)(C)CNc1cc(N2CCCC2)ccc1[N+](=O)[O-]	none
COc1cccc(NC(=S)NC(C)c2ccc(OC)c(OC)c2)c1 (stereo unspecified)	OX1R antag-2 75.1
COc1ccccc1CNC(=O)C(NS(=O)(=O)c1cccc2nsnc12)C(C)C (stereo unspecified)	OX1R antag-2 76.2
O=C(CSc1nnc2ccc(-c3ccncc3)nn12)Nc1ccc(F)cc1	OX1R antag-2 61
Cc1ccc(C)c(NC(=O)C[n+]2ccccc2)c1	none
C/C(=N\Nc1ncnc2sc(C)c(C)c12)c1ccccn1	V1R ag counter 134, OXTR ag 124, OX1R antag-1 90, CHO parental Ca 79
Cc1ccc(C2CC(=O)Nc3cc4c(cc32)OCO4)o1 (stereo unspecified)	none
CCOC(=O)c1c(C)oc2c1c(C(c1cccnc1)N1CCOCC1)c(O)c1ccccc12 (stereo unspecified)	OX1R antag-2 72.7
COc1ccc(NC(=O)Cn2nnc(-c3ccccc3NS(=O)(=O)c3ccccc3)n2)cc1	CHO parental Ca 43
Cc1cc2nn(-c3cccc4ccccc34)nc2cc1NC(=O)c1cccs1	OX1R antag-2 57
Cc1ccc2c(c1)N(C(=O)CCC(=O)NC1CCC(C)CC1)CCO2 (stereo unspecified)	OX1R antag-2 42.9
Cc1ccc2nc(NC(=O)CSc3nnc(C)c(=O)n3N)sc2c1	none
Cc1ccc(S(=O)(=O)NCCC(=O)N2CC(C)OC(C)C2)cc1C (stereo unspecified)	none
Cc1cc(C)c2c(N)c(C(=O)Nc3ncc(C)s3)sc2n1	OX1R antag-2 50.6
O=C(NCC1CCCN1S(=O)(=O)c1ccccc1)C(=O)NC1CC1 (stereo unspecified)	none
CCn1c2ccccc2c2cc(N=C3SC(CC(=O)Nc4ccccc4OC)C(=O)N3C)ccc21 (stereo unspecified)	none
Cc1[nH]c2ccccc2c1/C=N/NS(=O)(=O)c1ccccc1	none
CC(C)OCCCNC(=O)CN1C(=O)/C(=C/c2ccccc2)Sc2ccccc21	OX1R antag-2 69
Cc1ccc(S(=O)(=O)N(C)CC(=O)OCC(=O)c2ccc3c(c2)NC(=O)CO3)cc1	none
CCc1ccc(-c2cc(C)no2)cc1S(=O)(=O)NCCc1ccc(OC)c(OC)c1	OX1R antag-2 43
FC(F)(F)c1ccnc(Sc2n[nH]c(C(F)(F)F)n2)c1	none
CS(=O)(=O)c1ccc(NCCc2ccccn2)c([N+](=O)[O-])c1	OX1R antag-2 52
Cc1cc(OCC(=O)Nc2ccncc2)ccc1[N+](=O)[O-]	none
Cc1ccc(S(=O)(=O)/N=C2/C=C(Sc3ncn[nH]3)C(=O)c3ccccc32)cc1	OX1R antag-2 58.8
CC(=O)Nc1cccc(NC(=O)CSc2nnc3ccc(-c4cccnc4)nn23)c1	OX1R antag-2 75
Nc1cc2c3c(cccc3c1)C(=O)N(CCN1CCCC1)C2=O	OX1R antag-2 43
COc1cc2nc(C)sc2cc1SC	none
COc1cccc(NC(=O)Nc2cc(C(=O)O)ccc2C)c1	none
CCCn1c(=O)c2c(nc3n2CCS3)n(C)c1=O	none
Cn1c(CN2CCCCC2)nc2cc(NS(=O)(=O)c3ccc(Cl)cc3)ccc21	V1R ag counter 31.9, OXTR ag 33.6
Cc1cc(C(=O)N/N=C/c2ccc(O)c([N+](=O)[O-])c2)n[nH]1	OX1R antag-2 60
O=[N+]([O-])c1ccc(N2CCN(C(=S)NC3CCCCC3)CC2)cc1	OX1R antag-1 48.8, CHO parental Ca 32.6

Screening results: PubChem, The Scripps Research Institute Molecular Screening Center
